Data: ChEMBL document CHEMBL4513216, “Probing the Open Global Health Chemical Diversity Library for Multistage-Active Starting Points for Next-Generation Antimalarials” (ACS Infect Dis, 2020)

Assay: Toxicity liver stage against HepG2, at 10uM
Assay type: cell-based
Design: test concentration 10 uM, cell line HepG2-A16-CD81EGFP
Conditions: human, HepG2-A16-CD81EGFP cells; read-out: INHIBITION
In short: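 Uninfected HepG2-A16-CD81EGFP cells, 3 × 10^3 per well, 1536-well, plated on prespotted compound at 10 μM final, parasite-free screening media added to match infected plates; puromycin 10 μM positive, DMSO 0.5% negative; run in parallel with 48 h PbLuc assay at 37 °C, 5% CO2; viability by CellTiter-Glo luminescence, normalized to controls.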

SMILES | cytotoxicity at 10 µM
Cc1n[nH]c(C)c1CC(=O)NCc1ccccc1Cl | 9.87%
CC(C)CCN1C(=O)c2ccc(C(=O)NCCc3c[nH]cn3)cc2C1=O | -12.5%
COc1cn(CC(N)=O)c(CSc2nccc(C)n2)cc1=O | -12.1%
COCCCNC(=O)Cc1cc(-c2ccc3c(c2)OCO3)on1 | 57.7%
N#Cc1cccnc1OC1CCN(S(=O)(=O)c2ccc(F)c(Cl)c2)CC1 | 6.27%
N#Cc1ccc(OC2CCN(C(=O)Cc3cccs3)CC2)nc1 | 1.96%
Cc1nc(N(C)C)nc(C)c1NC(=O)c1ccccc1F | 41.7%
CCS(=O)(=O)NCc1nc(C)cc(N2CCOCC2)n1 | -0.978%
CC(=O)NCc1noc2c1CN(Cc1ccsc1)CC2 | -3.21%
O=S(=O)(c1cccnc1)N1C[C@@H]2COC[C@]2(COCC2CC2)C1 | 4.83%
Cc1ccc(CN2Cc3c(cnn3C)C(COCC3CC3)C2)s1 (stereo unspecified) | 3.91%
COc1ccc(N2CCCC3(C2)CN(c2nncs2)CCO3)cc1 (stereo unspecified) | 4.17%
Cc1cc(=O)n(CC(=O)NC(C)C)c(Nc2ccc(F)c(C)c2)n1 | 7.97%
CC(=O)Cn1nc(-c2ccccc2F)ccc1=O | 0.477%
CCc1nn(-c2cc(Oc3cc(C)ccc3C)nc(C)n2)c(N)c1C#N | 58.4%
Cc1ccc(C)c(-c2csc(N)c2C#N)c1 | 5.47%
Cc1nnsc1C(=O)N1CCC(c2nc3ccccc3[nH]2)CC1 | 2.5%
CCCn1c(NCCc2ccccc2)nc2c(C)nn(C)c2c1=O | 66.4%
O=C1CNc2ncnc(Nc3cnn(Cc4ccc(F)cc4)c3)c2N1 | 6.85%
CC(C)CN1CCN(C(=O)c2[nH]nnc2Nc2ccccc2F)CC1 | 18.7%
Cc1cnc(Nc2cccc(C3CCCN3Cc3cn(C)nc3C)n2)s1 (stereo unspecified) | 13.2%
CN(C)c1cc(C2CCCN(C(=O)c3noc4c3CCCC4)C2)ccn1 (stereo unspecified) | -12.3%
O=C(c1cncs1)N1CCC(Cc2cnc3[nH]ccc3c2)CC1 | -3.94%

SMILES | cytotoxicity at 10 µM
Cc1ccccc1-c1cncc(C2CCN(C3CCOCC3)CC2)n1 | -2.81%
NCCC(=O)N1CCC2(CC1)CN(C(=O)Cc1ccc(Cl)cc1)CCO2 | 2.24%
Cc1cc(C(=O)NCC(F)(F)F)c2c(C3CCNCC3)noc2n1 | 10.4%
CC(C)COc1cncc(NCc2nnc3ccccn23)n1 | 13.1%
CC(Cc1cccc(Cl)c1)NC(=O)NCc1ncnn1C (stereo unspecified) | 8.52%
CC(C)c1cc(NC(=O)CNC2CCc3ncnn3C2)on1 (stereo unspecified) | 4.44%
O=c1n(CCNc2cccc3ccccc23)nc2ccccn12 | 0.392%
Cc1cnn(C2CCCN(C(=O)c3cc[nH]n3)C2)c1 (stereo unspecified) | -18.3%
CCc1noc(C(C)N2CCN(Cc3noc(C4CC4)n3)CC2)n1 (stereo unspecified) | -2.13%
CN(c1ncc(S(N)(=O)=O)s1)C1CCc2ccccc2C1 (stereo unspecified) | 11.1%
CC(C)Oc1ncccc1CNC(=O)N1CCOCC1 | -40.6%
Cc1nc(C)c(S(=O)(=O)NC(=O)c2ccoc2)s1 | -6.91%
N#Cc1ncn(CCS(=O)(=O)c2ccccc2)n1 | 1.18%
CSc1cc2c(cc1NC(=O)NCCn1ccnc1)OCCO2 | -8.28%
CC(C)(C)OC(=O)NCCc1csc(N2CCCC2)n1 | 24.9%
Cc1ccsc1C(=O)NC1CCN(c2cnn(C)c2)C1=O (stereo unspecified) | -7.11%
CC(C)C(O)C1(CNC(=O)Nc2ccc(CN3CCOC3=O)cc2)CC1 (stereo unspecified) | -5.09%
O=C(Nc1ccnc(OC2CCOC2)c1)c1ccccc1Cl (stereo unspecified) | 8.5%
COCCNC(=O)Nc1cccc2c1CCN(S(C)(=O)=O)C2 | 7.37%
CCc1nccn1C1CCCN(C(=O)c2ccnc(N(C)C)c2)C1 (stereo unspecified) | 0.795%
N#CCCCOc1cccnc1NC(=O)Cc1ccccc1F | -2.27%
CN(Cc1ccccc1)CC(C)(C)NC(=O)c1cnccn1 | 6.95%
Cc1cccc(C(C)NCC2CCS(=O)(=O)CC2)c1 (stereo unspecified) | -2.67%

SMILES | cytotoxicity at 10 µM
Cc1noc(OCc2ccc(C#N)cc2)n1 | -10.2%
Cc1cc(SC(C)(C)C)ccc1NC(C)C(=O)NC(N)=O (stereo unspecified) | -5.36%
CCc1noc(C(C)SCCS(C)(=O)=O)n1 (stereo unspecified) | 5.5%
CC(C)(C)OC(=O)NC(C)(C(N)=O)c1cccc(Cl)c1 (stereo unspecified) | 18.3%
CN1CCN(c2ccccc2NC(=O)NCCc2ccccc2)CC1 | -4.63%
CC(NCC(=O)Nc1ccc(N2CCCCCC2)cc1)c1cccs1 (stereo unspecified) | 1.8%
CC(=O)NC1CCCN(Cc2ccc(-n3ccnc3)cc2)C1 (stereo unspecified) | -57.4%
Cc1ncc2c(n1)CCCC2NC(=O)c1ccccc1Cn1cncn1 (stereo unspecified) | -24.4%
CC(C)CC(C)N(C)C(=O)CCn1cccn1 (stereo unspecified) | 0.395%
Cn1ccnc1C(=O)NC[C@@H]1OC[C@H]2CN(S(C)(=O)=O)CC[C@H]21 | -99.3%
CNC(=O)c1ncn2c1CN(CCC(C)C)S(=O)(=O)c1ccccc1-2 | -78.8%
CCc1ncnc2c1CCN(C(=O)c1cccn1C)CC2 | -73.5%
O=C(c1ccncn1)N1C[C@H]2CCC[C@@]2(COCC2CCOCC2)C1 | -79.2%
CN(Cc1ccncc1)CC1CCCN(CCc2ccc(Cl)cc2)C1 (stereo unspecified) | 1.06%
Cc1nc2c(c(NCCc3nccs3)n1)CCN(CC1CC1)CC2 | -1.38%
CN(C)c1cnn(CC(=O)N2CCN(Cc3cccs3)CC2)c(=O)c1 | 1.72%
CS(=O)(=O)NCC(=O)N[C@H]1CN(CC2CC2)C[C@@H]1c1ccccc1 | -0.29%
CCc1nc(CCn2ccnc2-c2nccn2C)no1 | -50.2%
COc1cccc(C(=O)N2CCN(C(=O)CCCc3cn[nH]c3)CC2)c1 | -1.3%
COCCc1noc(C2CCCN(c3nc(N)nc4c3CCCC4)C2)n1 (stereo unspecified) | 48.1%
CC(=O)N[C@@H]1CN(c2nc(CO)cs2)C[C@H]1c1ccc(C)o1 | -47%
Cc1cccn2c(CNC(C)CCc3ccc(O)cc3)cnc12 (stereo unspecified) | 1.95%
CCN1CC(C(=O)NCc2nn(CC)c3ccccc23)CCC1=O (stereo unspecified) | -5.83%

SMILES | cytotoxicity at 10 µM
O=C(CO)N1CCCC(N2CCN(c3ccccc3F)CC2)C1 (stereo unspecified) | -49.1%
CSc1ccc(CN2CCC(CCC(=O)Nc3ccccc3)CC2)cc1 | 6.8%
CC(=O)N[C@H]1CN(S(=O)(=O)N(C)Cc2ccccc2)C[C@@H]1C1CC1 | -144%
COc1cccc(N2CCN(C(C(=O)O)c3ccc(OC)nc3)CC2)c1 (stereo unspecified) | 14.5%
CCc1nc(NCCc2c(C)nn(CC)c2C)c2cnn(C)c2n1 | 9.33%
CCn1cc(CN2CCC(N3CCC(O)CC3)CC2)cc1C#N | 0.371%
CCN(CCn1c(=O)oc2ccccc21)CC1CCOCC1 | -8.73%
Cc1cc(N2CCC(NC(C)Cc3ccsc3)CC2)nc(N)n1 (stereo unspecified) | 2.22%
Cc1cccnc1CC(C)Nc1nc(N)nc2c1CCNC2 (stereo unspecified) | 2.09%
NC1CCN(C2CCN(c3ccc(-c4ccco4)cc3)CC2)CC1 | 1.03%
COc1ccccc1OC1CN(C(=O)c2ccccc2C(C)=O)C1 | 7.6%
CN(C)CCCNC(=O)c1ccc(N(C)S(C)(=O)=O)cc1Cl | -6.3%
CCCN(CCOC)C(=O)c1cc(Cn2c(C)nc3ccccc32)[nH]n1 | 21.8%
COCC1(C(=O)N[C@H]2CN(c3nnc(C)s3)C[C@@H]2C2CC2)CCC1 | -129%
Cc1ccnc(NCc2cn3nc(C)sc3n2)n1 | -0.449%
Cc1ccnc(NCCSc2nccn2C)n1 | -42%
NCC(=O)N1CCCC1c1ccc(C(=O)NCc2ccoc2)s1 (stereo unspecified) | 1.68%
Cc1cc(N2CCCN(C(=O)Cc3ccc(O)c(Cl)c3)CC2)ccn1 | -17.3%
c1cnc2c(C3CCN(Cc4ccsc4)CC3)n[nH]c2n1 | 1.34%
COc1ncc(C2(O)CCN(Cc3ccccc3O)CC2)c(OC)n1 | 2.33%
Cc1ccnc(NC(=O)c2[nH]nc(C(C)C)c2Br)c1 | 12.9%
Cc1cnn(CC2CN(c3ncnc4ccccc34)CCO2)c1 (stereo unspecified) | 6.57%
O=C(NCCNc1cnccn1)N1CCN(Cc2cccnc2)CC1 | 4.07%

SMILES | cytotoxicity at 10 µM
COCC1CC2(CCN(c3ccccn3)CC2)CN1C(C)C (stereo unspecified) | -110%
c1csc(CN2CCO[C@@H]3CN(C4CCOCC4)C[C@@H]3C2)c1 | -157%
Cc1ccc(CN2CCCC3(COCCN(Cc4c[nH]nn4)C3)C2)s1 (stereo unspecified) | -1.31%
COCC1CN(C(=O)Cc2ccccn2)Cc2ncnn2C1 (stereo unspecified) | -2.47%
CCN1CCC2(C1)CN(S(=O)(=O)c1cn(C)cn1)C2 | -109%
CC(C)NC(=O)C1(CC2CC(c3ccc(F)cc3)=NO2)CCNCC1 (stereo unspecified) | -8.54%
Cn1cnc2c1C(COCC1CCOCC1)CN(C(=O)c1ccco1)C2 (stereo unspecified) | -75.5%
Cc1csc(CN2CCC[C@]3(C[C@@H](Oc4ccccn4)CO3)C2)n1 | -141%
COc1c(CNCc2ccc(C(=O)N3CCCC3)cc2)c(C)nn1C | -3.23%
Cc1cccc(CN2C[C@@H]3COC[C@]3(CNC(=O)C3CCC3)C2)c1 | -112%
COc1ccccc1CN1CC[C@H]2C[C@H](C(=O)N3CCCC3)O[C@H]2C1 | -2.24%
CN(C)C(=O)CC1CC2(CCN(Cc3ccsc3)CC2)c2ccccc21 (stereo unspecified) | 1.13%
CNC(=O)COC1COC2(CCN(c3ccc(C#N)cc3)CC2)C1 (stereo unspecified) | -75.7%
c1ccc(CNCC2Cn3nnc(-c4ccncc4)c3CO2)nc1 (stereo unspecified) | -1.99%
CCCS(=O)(=O)N1C[C@@H]2CN(Cc3cnn(C)c3)CCO[C@@H]2C1 | 0.835%
CN(C)c1ncnc2c1CCN(CC1CCOCC1)CC2 | -69.6%
Cc1ccc(C(=O)N2Cc3c(CN4CCCCC4)nn(C)c3C2)cc1C | -2.81%
CCS(=O)(=O)N1CCC2(CC1)CC(COC)N(c1ncccn1)C2 (stereo unspecified) | 5.57%
O=C(NC1CCC1)[C@H]1C[C@H]2CN(CC3CC3)C[C@@H]1O2 | 7.55%
